Rows were chosen to be rich in hits. Some 3.7% of all compounds tested hit in one or more screens of this group.
MDM2 E3 inh: MDM2-luciferase reporter signal enhancers, primary screen, MDM2 E3 ligase inhibitor project, cell-based, luminescence, 1536-well; signal enhancement, % at 5 µM; AID 1230, 2008; cell-based MDM2 ubiquitination luciferase reporter, 2 h; 0 = plate control, 100 = twice control, blank-subtracted; 210,000 compounds, 0.11% hits;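 active means signal enhancement of 30% or more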;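 further: luminescence tracks abundance of the self-degrading MDM2-luciferase fusion protein; higher signal means inhibition of MDM2 E3 ligase activity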
Target sequence (Q00987 whole entry, looked up, the tested form may be a part): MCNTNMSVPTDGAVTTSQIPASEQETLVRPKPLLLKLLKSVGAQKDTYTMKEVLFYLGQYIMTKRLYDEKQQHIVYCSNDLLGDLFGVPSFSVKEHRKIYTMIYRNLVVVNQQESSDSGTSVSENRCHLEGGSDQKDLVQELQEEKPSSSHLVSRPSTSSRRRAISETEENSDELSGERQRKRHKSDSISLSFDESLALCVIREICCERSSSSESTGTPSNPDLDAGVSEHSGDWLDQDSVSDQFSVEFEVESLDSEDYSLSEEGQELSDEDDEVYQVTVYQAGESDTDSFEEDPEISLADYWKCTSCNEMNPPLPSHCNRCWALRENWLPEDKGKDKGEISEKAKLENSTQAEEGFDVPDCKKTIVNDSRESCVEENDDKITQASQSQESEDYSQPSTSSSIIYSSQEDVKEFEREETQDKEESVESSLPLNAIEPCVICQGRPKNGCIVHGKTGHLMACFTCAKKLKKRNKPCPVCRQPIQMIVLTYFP
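system = mammalian cells stably expressing self-ubiquitinating, self-degrading MDM2 E3–luciferase fusion | quantity = 2000 cells per well seeded | incubation = 4 h cell settling then 2 h compound exposure, 37 °C | signal = SteadyLite luminescence, 15 min reagent step | benchmarks = plate control and blank wells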
Beta2AR agonist: beta2AR agonists driving receptor internalization, primary screen, cell-based, FAP fluorogen, flow cytometry | Beta-2 adrenergic receptor (Homo sapiens), P07550 | Am2.2-beta2AR cells | response, % (concentration not given with the values) | 340,000 compounds, 0.43% hits;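 active means response above a set limit, near 3 SD of response in nonfluorescent compounds, cut at about 42% in these data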
UPR CHOP act: activators of apoptotic CHOP UPR arm, primary screen, cell-based, CHO-CHOP luciferase reporter, luminescence, uHTS | activation, % at 10 µM | 330,000 compounds, 0.34% hits | UPR activation; percent of tunicamycin response over DMSO baseline;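 active means at 10 µM dose, activation of 40% or more, normalized to positive control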
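System: CHO-CHOP luciferase reporter cell line | Buffer or medium: F12 medium containing 10% fetal bovine serum | Doses: One dose, 10 µM in 0.5% DMSO | Times: 6 h compound exposure at 37 °C after overnight seeding | Signal: Luciferase luminescence | Read-out: % activation vs tunicamycin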
XBP1 UPR activ: activators of adaptive XBP1 UPR arm, primary screen, cell-based, CHO-XBP1 luciferase reporter, luminescence, uHTS | 330,000 compounds, 0.33% hits | activation, % at 20 µM | IRE1-XBP1 UPR activation; percent of tunicamycin response, DMSO as zero;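 active means versus positive control, 20 µM dose yields 30% or more activation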
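assay system = CHO-XBP1 luciferase reporter cells | amount = 1000 cells/well | buffer or medium = F12 plus 10% FBS | compound dosing = single point, 20 µM final compound, 1% DMSO | incubation = 16-18 h cell attachment at 37 °C, then 6 h compound exposure | detection = Steady-Glo luminescence read | controls = tunicamycin 10 µg/mL and vehicle-only wells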
Dynein cargo inh: inhibitors of GR-EGFP nuclear translocation, primary screen, dynein cargo transport inhibitor project, imaging, high-content, 3617.4 mouse cells; test concentration mostly 20 µM; stimulated with dexamethasone, 1 µM; stronger effect = lower value; z-score, hits read low; 220,000 compounds, 0.47% hits; AID 1381, 2008;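 active means plate z-score of nuclear minus cytoplasmic receptor signal below a set negative limit, without overly bright fluorescence or cell loss, cut at about -3.5 in these data, passing the limit was not always enough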;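 further: z-score of nuclear minus cytoplasmic ring GR-EGFP intensity difference per well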
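Buffer or medium: tet-free, stripped-serum medium; Also added: dexamethasone, 1.0 µM final; Technique: high-content fluorescence imaging after fixation; Times: 48 h induction, 1 h compound, 30 min dex at 37 °C; Read-out: per-cell GR-EGFP intensity, nucleus versus surrounding cytoplasmic ring, well-averaged.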
Mdm2-MdmX inh: inhibitors of human Mdm2-MdmX association, primary screen, cell-based, luminescence, split luciferase, SaOS-2, uHTS; inhibition, % at 8 µM; Protein Mdm4 (Homo sapiens) + E3 ubiquitin-protein ligase Mdm2 (Homo sapiens), …; AID 485346, 2010; SaOS-2 split-luciferase Mdm2/MdmX complementation; 330,000 compounds, 3% hits;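 active means inhibition of at least 50% at 8 µM in the primary screen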
UPR CHOP confirm: activators of apoptotic CHOP UPR arm, confirmation, cell-based, CHO-CHOP luciferase reporter, single concentration; activation, % at 10 µM; CHO-CHOP cells, CHOP-luciferase reporter luminescence; percent of tunicamycin response, DMSO as zero; shares compounds with UPR CHOP act; 1,000 compounds, 64% hits; AID 463112, 2010; in the data active means activation above about 33%
UPR XBP1 confirm: IRE1-XBP1 UPR arm activators, confirmation, cell-based, CHO-XBP1 luciferase reporter, luminescence, single concentration | activation, % at 20 µM | AID 485299, 2010 | 1,000 compounds, 63% hits | shares compounds with XBP1 UPR activ;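 active means reporter signal at least 30% of the positive control's activation in two or more of four replicate wells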
Mdm2-MdmX conf: Mdm2-MdmX complex disruptors, retested hits, confirmation, luminescence, single concentration; shares compounds with Mdm2-MdmX inh; Mdm2-MdmX binding, luminescent assay; inhibition, % at 8 µM; 10,000 compounds, 55% hits; AID 489028, 2010; in the data active means inhibition above about 40%
FLuc counter: full-length luciferase signal inhibition, confirmation, counter-screen for Mdm2/MdmX interaction inhibitor project, cell-based, single concentration, SaOS-2 | shares compounds with Mdm2-MdmX inh | SaOS-2 full-length luciferase counterscreen, luminescence | inhibition, % at 8 µM | 6,200 compounds, 77% hits;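 active means mean inhibition at 8 µM reaching about 37%, which flags the compound as non-specific, limit read from the data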;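 further: p53-null SaOS-2 cells with luciferase driven by a doxycycline-inducible promoter; compound on cells about two nights before reading with doxycycline added after day one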
Large screens that a line does not name were inactive (follow-up assays come after a bar, where shown).

CCN(C(=O)Cn1ccc(C(F)(F)F)n1)c1c(N)n(Cc2ccccc2)c(=O)[nH]c1=O	none (no result: MDM2 E3 inh, Dynein cargo inh)
COc1ccc(C(C(=O)NC2CCCCC2)N(C(=O)CCl)c2ccc(C)cc2)cc1 (stereo unspecified)	Beta2AR agonist 44, UPR CHOP act 62, Mdm2-MdmX inh 98 | UPR CHOP confirm inactive | Mdm2-MdmX conf 100 | FLuc counter 54
CCOC(=O)c1nn(-c2ccc(OCC)cc2)c2nc(-c3ccco3)c(C#N)c(=O)n12	UPR CHOP act 53, XBP1 UPR activ 75 | UPR CHOP confirm inactive | UPR XBP1 confirm 52
Cn1c2ccccc2c2cc(/C=N/NC(=O)c3cc(O)ccc3O)ccc21	UPR CHOP act 169, XBP1 UPR activ 33 (no result: MDM2 E3 inh, Dynein cargo inh) | UPR CHOP confirm 84 | UPR XBP1 confirm 87
O=C1NN(c2ccccc2)C(=O)/C1=C/c1ccc(-c2ccc(C(=O)O)cc2)o1	none (no result: MDM2 E3 inh, Dynein cargo inh)
COc1ccccc1-c1cc(C(F)(F)F)nc(N2CCCC2)n1	none
Cc1cc(C(=O)CCl)c(C)n1CCc1ccc(F)cc1	UPR CHOP act 179, Mdm2-MdmX inh 92 | UPR CHOP confirm 195 | Mdm2-MdmX conf 62 | FLuc counter inactive
COC(=O)c1ccc(NC(=O)CN2C(=O)CC(C)S(=O)(=O)c3ccccc32)cc1 (stereo unspecified)	none (no result: MDM2 E3 inh, Dynein cargo inh)
COc1ccccc1-c1nnc(SCC(=O)NCc2cccs2)n1N	none
O=c1cc(-c2ccccc2Cl)oc2cc(O)cc(O)c12	none (no result: MDM2 E3 inh)
Cn1nc(C(F)(F)F)c(/C=N/OC(=O)c2ccccc2)c1SCc1ccccc1Cl	UPR CHOP act 52, XBP1 UPR activ 91 | UPR CHOP confirm 100 | UPR XBP1 confirm 115
CCOC(=O)c1c(-c2ccc(-c3ccccc3)cc2)csc1NC(=O)CNCCN(C)C	UPR CHOP act 42, Mdm2-MdmX inh 83 (no result: MDM2 E3 inh, Dynein cargo inh) | UPR CHOP confirm 119 | Mdm2-MdmX conf 53 | FLuc counter 61
CCOC(=O)c1sc(-c2ccc(Cl)cc2Cl)nc1O	none
O=C(CN(c1cccc(C(F)(F)F)c1)S(=O)(=O)c1ccc(Cl)c([N+](=O)[O-])c1)NCc1ccc(F)cc1	UPR CHOP act 53, Mdm2-MdmX inh 100 | UPR CHOP confirm 50 | Mdm2-MdmX conf inactive | FLuc counter 95
CCc1ccc2[nH]c(=O)c(CN(Cc3ccc(F)cc3)C(c3nnnn3CCN3CCOCC3)C(C)C)cc2c1 (stereo unspecified)	UPR CHOP act 55, XBP1 UPR activ 38 | UPR CHOP confirm inactive | UPR XBP1 confirm inactive
CC(C)(C)OC(=O)NCCCCCNC(=O)c1[nH]cnc1C(=O)N[C@@H](Cc1ccccc1)C(=O)OC(C)(C)C	none (no result: MDM2 E3 inh, Dynein cargo inh)
O=C(Nc1ncn[nH]1)c1cccc(S(=O)(=O)N2CCOCC2)c1	none
Cc1ccc2nc(-c3ccc(NC(=S)NC4CC(C)(C)NC(C)(C)C4)cc3)sc2c1	UPR CHOP act 60, XBP1 UPR activ 49, Mdm2-MdmX inh 99 | UPR CHOP confirm 63 | UPR XBP1 confirm 61 | Mdm2-MdmX conf inactive
Cc1nc2oc3c(NCc4ccccc4)ncnc3c2c2c1COC(C)(C)C2	none
CCOC(=O)c1cc(-c2ccccc2)sc1NC(=O)CN1C(=O)c2ccccc2C1=O	none (no result: MDM2 E3 inh)
Cc1coc2c1C(=O)C(=O)c1c-2ccc2c(C)cccc12	UPR CHOP act 62, Mdm2-MdmX inh 65 | UPR CHOP confirm 37 | Mdm2-MdmX conf inactive
CCOc1ccc2nc(SCC(=O)c3ccccc3)sc2c1	none
COc1ccccc1-c1nnc(Nc2nc3c(OC)cccc3s2)o1	MDM2 E3 inh 39, UPR CHOP act 71, Mdm2-MdmX inh 59 | UPR CHOP confirm 110 | Mdm2-MdmX conf 68 | FLuc counter 72
CCc1ccc(N/C(N)=N/c2nc(CSc3ccccn3)cc(=O)[nH]2)cc1	none
Cc1ccc2sc(-c3ccc(NC(=O)c4cc(-n5cnnc5)ccc4Cl)cc3)nc2c1	UPR CHOP act 85, XBP1 UPR activ 69 | UPR CHOP confirm inactive | UPR XBP1 confirm inactive
CCc1nc2ccc(C(=O)N(C)CC(=O)Nc3ccc(F)c(F)c3F)cc2nc1CC	none (no result: MDM2 E3 inh, Dynein cargo inh)
CS(=O)(=O)c1nc(-c2ccccc2)cc(-c2ccccc2)c1C#N	UPR CHOP act 68, Mdm2-MdmX inh 100 | UPR CHOP confirm 47 | Mdm2-MdmX conf inactive
CCOc1cc(N2CCOCC2)c(OCC)cc1NC(=O)COC(=O)CCOc1cc(C)ccc1C	none (no result: MDM2 E3 inh, Dynein cargo inh)
CCOC(=O)N1CCC(N2CCCC(CO)(Cc3cccc(OC)c3)C2)CC1 (stereo unspecified)	none
CCOC(=O)/C=c1\s/c(=C\c2ccc3cc(OC)ccc3c2)c(=O)n1CC(=O)NCC1CCCO1 (stereo unspecified)	UPR CHOP act 86, XBP1 UPR activ 371, Mdm2-MdmX inh 74 | UPR CHOP confirm 131 | UPR XBP1 confirm 580 | Mdm2-MdmX conf inactive
CC(C)N1C(=O)C(Cc2nc3ccccc3c(=O)n2-c2ccccc2)c2ccccc21 (stereo unspecified)	none
